Laboratory results: the M2OR odorant receptor database

What was measured:
Settings in all cases: stereoisomer not certain
UniProt L7MU75 = target: T1, UniProt L7MU75
T1 sequence (whole entry): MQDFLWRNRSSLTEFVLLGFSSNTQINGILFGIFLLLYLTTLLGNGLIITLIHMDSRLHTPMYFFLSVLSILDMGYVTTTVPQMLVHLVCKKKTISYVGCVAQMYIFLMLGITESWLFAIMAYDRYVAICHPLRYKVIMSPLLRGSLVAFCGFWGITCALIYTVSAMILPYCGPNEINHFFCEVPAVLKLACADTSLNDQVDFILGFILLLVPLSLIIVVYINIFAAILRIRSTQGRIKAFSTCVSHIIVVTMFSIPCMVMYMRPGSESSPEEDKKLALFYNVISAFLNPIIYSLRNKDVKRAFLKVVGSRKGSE
Procedure, shortened: (§1)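 Each entry records the cell line, G-protein, co-transfected protein and tags used. Methods varied with the source, often transient luciferase assays in mammalian cell lines. A receptor–molecule pair is called responsive (active) if the original authors judged its signal statistically different from baseline and non-responsive (inactive) otherwise.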

UniProt L7N210 = target: T2, UniProt L7N210
T2 sequence (whole entry): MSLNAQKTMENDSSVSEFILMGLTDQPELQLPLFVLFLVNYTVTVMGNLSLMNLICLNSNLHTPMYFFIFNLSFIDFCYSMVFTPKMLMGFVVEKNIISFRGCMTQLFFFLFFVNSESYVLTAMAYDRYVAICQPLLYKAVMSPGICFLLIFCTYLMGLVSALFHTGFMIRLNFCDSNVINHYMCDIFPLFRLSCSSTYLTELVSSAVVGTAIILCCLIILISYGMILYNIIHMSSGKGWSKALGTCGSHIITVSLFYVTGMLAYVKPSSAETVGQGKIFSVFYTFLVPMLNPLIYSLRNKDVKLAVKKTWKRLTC
Procedure, shortened: as §1

UniProt Q3KPB0 = target: T3, UniProt Q3KPB0
T3 sequence (whole entry): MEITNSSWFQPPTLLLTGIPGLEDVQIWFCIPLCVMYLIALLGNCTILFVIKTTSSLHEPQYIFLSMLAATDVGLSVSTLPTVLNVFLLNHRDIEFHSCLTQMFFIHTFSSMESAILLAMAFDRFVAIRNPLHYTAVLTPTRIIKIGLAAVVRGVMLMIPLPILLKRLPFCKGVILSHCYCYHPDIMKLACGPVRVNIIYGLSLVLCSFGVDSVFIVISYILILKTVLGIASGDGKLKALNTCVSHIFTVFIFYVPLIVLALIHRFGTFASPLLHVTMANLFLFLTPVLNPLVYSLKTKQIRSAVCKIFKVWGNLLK
Procedure, shortened: as §1

UniProt Q3U0P3 = target: T4, UniProt Q3U0P3
T4 sequence (whole entry): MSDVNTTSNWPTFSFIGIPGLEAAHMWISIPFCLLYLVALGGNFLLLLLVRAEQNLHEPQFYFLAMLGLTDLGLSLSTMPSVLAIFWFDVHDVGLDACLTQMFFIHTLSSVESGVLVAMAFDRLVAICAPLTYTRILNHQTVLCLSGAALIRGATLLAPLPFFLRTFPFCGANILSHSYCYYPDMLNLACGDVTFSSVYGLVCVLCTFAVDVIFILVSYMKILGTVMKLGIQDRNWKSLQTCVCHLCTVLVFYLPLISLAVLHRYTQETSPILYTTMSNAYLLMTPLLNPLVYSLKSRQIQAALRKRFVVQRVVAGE
Procedure, shortened: as §1

UniProt Q7TQU8 = target: T5, UniProt Q7TQU8
T5 sequence (whole entry): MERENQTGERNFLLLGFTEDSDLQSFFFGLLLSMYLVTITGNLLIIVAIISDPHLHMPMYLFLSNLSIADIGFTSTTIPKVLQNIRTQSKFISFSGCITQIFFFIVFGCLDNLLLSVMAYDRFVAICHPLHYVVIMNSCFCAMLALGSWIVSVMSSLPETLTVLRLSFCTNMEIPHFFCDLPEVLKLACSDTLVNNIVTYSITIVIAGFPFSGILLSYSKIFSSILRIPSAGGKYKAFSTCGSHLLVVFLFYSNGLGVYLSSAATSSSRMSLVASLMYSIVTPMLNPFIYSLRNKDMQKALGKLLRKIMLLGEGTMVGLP
Procedure, shortened: as §1

UniProt Q7TQV4 = target: T6, UniProt Q7TQV4
T6 sequence (whole entry): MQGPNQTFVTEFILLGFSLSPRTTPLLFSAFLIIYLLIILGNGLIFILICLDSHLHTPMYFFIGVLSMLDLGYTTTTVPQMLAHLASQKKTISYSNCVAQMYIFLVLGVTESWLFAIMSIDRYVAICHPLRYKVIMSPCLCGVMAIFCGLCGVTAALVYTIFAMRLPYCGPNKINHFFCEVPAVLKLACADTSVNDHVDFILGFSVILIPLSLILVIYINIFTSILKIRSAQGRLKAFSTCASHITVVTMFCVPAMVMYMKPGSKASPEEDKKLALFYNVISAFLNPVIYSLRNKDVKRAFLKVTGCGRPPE
Procedure, shortened: as §1

UniProt L7N1Y8 = target: UniProt L7N1Y8
Procedure, shortened: as §1

UniProt Q7TQR7 = target: UniProt Q7TQR7
Procedure, shortened: as §1

UniProt Q7TQR9 = target: UniProt Q7TQR9
Procedure, shortened: as §1

UniProt Q7TQR9, sequence (Q7TQR9 as listed by the source): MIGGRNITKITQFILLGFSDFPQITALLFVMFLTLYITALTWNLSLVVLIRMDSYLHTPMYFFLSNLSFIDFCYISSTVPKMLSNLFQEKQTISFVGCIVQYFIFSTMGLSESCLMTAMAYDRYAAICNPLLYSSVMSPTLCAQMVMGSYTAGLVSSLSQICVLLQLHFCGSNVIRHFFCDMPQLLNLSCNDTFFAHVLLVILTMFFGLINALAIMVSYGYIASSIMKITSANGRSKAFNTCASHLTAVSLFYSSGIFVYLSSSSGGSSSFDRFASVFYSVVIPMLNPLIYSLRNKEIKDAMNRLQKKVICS
UniProt L7N1Y8, sequence (L7N1Y8 as listed by the source): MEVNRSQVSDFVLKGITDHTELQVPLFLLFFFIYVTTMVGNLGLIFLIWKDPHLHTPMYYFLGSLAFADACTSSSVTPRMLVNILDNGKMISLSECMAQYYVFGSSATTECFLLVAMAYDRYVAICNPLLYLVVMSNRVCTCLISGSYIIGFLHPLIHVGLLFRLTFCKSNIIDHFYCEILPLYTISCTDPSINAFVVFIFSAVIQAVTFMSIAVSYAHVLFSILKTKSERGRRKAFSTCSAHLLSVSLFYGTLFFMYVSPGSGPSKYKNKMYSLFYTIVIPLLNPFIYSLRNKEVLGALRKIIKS
UniProt Q7TQR7, sequence (Q7TQR7 as listed by the source): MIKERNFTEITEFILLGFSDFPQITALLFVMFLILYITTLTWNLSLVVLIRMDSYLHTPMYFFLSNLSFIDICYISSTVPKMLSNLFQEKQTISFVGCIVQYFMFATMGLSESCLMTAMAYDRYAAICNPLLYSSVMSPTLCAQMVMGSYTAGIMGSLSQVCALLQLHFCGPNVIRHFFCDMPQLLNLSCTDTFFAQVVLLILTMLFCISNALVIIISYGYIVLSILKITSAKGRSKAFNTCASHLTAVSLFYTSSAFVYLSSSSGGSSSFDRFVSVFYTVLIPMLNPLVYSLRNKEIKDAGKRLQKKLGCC

| SMILES | odorant receptor agonist call (UniProt L7MU75) | odorant receptor agonist call (UniProt L7N210) | odorant receptor agonist call (UniProt Q3KPB0) | odorant receptor agonist call (UniProt Q3U0P3) | odorant receptor agonist call (UniProt Q7TQU8) | odorant receptor agonist call (UniProt Q7TQV4) | odorant receptor agonist call (UniProt L7N1Y8) | odorant receptor agonist call (UniProt Q7TQR7) | odorant receptor agonist call (UniProt Q7TQR9) |
| --- | --- | --- | --- | --- | --- | --- | --- | --- | --- |
| C=CCOC(=O)CCCCCC | inactive | inactive | inactive | inactive | inactive | inactive |  |  |  |
| CC(=O)OCc1ccccc1 | inactive | inactive | inactive | inactive | inactive | inactive |  |  |  |
| CCC(=O)C(=O)CC | inactive | inactive | inactive | inactive | inactive | inactive |  |  |  |
| c1ccccc1 | inactive | inactive | inactive | inactive | inactive | inactive |  |  |  |
| Cc1ccccc1OC(=O)C(C)C | inactive | inactive | inactive | inactive | inactive |  |  |  |  |
| CCCCCCOC(C)=O | inactive | inactive | inactive | inactive | inactive | inactive |  |  |  |
| CCCCC(=O)O | inactive | inactive | inactive | inactive | inactive | inactive |  |  |  |
| CCc1ccccc1O | inactive | inactive | inactive | inactive | inactive |  |  |  |  |
| COc1cc(C(=O)O)ccc1O | inactive | inactive | inactive | inactive | inactive | inactive |  |  |  |
| CC12CCC(CC1=O)C2(C)C (stereo not drawn) | inactive | inactive | inactive | inactive | inactive | inactive |  |  |  |
| O=C(c1ccccc1)c1ccccc1 | active | inactive | inactive | inactive | inactive | inactive |  |  |  |
| CCCC(=O)C(C)=O | inactive | inactive | inactive | inactive | inactive | inactive |  |  |  |
| O=C1CCOc2ccccc21 |  |  |  |  |  |  | active |  |  |
| CC1CCCCCCCCCCCCC(=O)C1 (stereo not drawn) |  |  |  |  |  |  |  | inactive | inactive |
